Measurements published in ChEMBL document CHEMBL4376814, “Novel cyclin-dependent kinase 9 (CDK9) inhibitor with suppression of cancer stemness activity against non-small-cell lung cancer” (Eur J Med Chem, 2019).

Key:
[1] = target: CDK4/Cyclin D3 (Homo sapiens) (UniProt P11802+P30281); experiment: Inhibition of recombinant full-length human CDK4/cyclinD3 at 1 uM using Rb fragment as substrate measured after 40 mins in presence of [gamma33P]ATP by scintillation counting method relative to control; type: protein-complex assay
Method in brief: (§1)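 Percent inhibition of kinase activity at a single compound concentration, measured by the outsourced Eurofins KinaseProfiler panel. Values are the mean of two independent experiments.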

[2] = target: CDK6/cyclin D3 (Homo sapiens) (UniProt P30281+Q00534); experiment: Inhibition of recombinant full-length human CDK6/cyclinD3 at 1 uM using histone H1 as substrate measured after 40 mins in presence of [gamma33P]ATP by scintillation counting method relative to control; type: protein-complex assay; method in brief: as §1
HepG2 = experiment: Antiproliferative activity against human HepG2 cells assessed as inhibition of cell viability at 10 uM after 72 hrs by CCK-8 assay relative to control; type: functional; conditions: HepG2, 72 h
Method in brief: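 Single-concentration viability screen using CCK-8. Cells were seeded at 3000/well and treated for 72 h. A450 read after 1-4 h with reagent. Percent inhibition calculated against untreated control and blank wells as (Ac−As)/(Ac−Ab)×100%.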

A549 = experiment: Induction of cell cycle arrest in human A549 cells assessed as accumulation at G2/M phase after 24 hrs by propidium iodide/RNase staining based flow cytometric analysis; type: functional
Method in brief: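 A549 and H1299 plated at 5×10^5 cells/mL in 6-well plates, treated after adherence for 24 h. Washed with PBS, fixed overnight in ice-cold 75% ethanol, stained with propidium iodide plus RNase A for 30 min at 37 °C, analysed by flow cytometry for phase distribution. Means ± SD, three independent experiments.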

NCI-H1299 = experiment: Induction of apoptosis in human H1299 cells assessed as necrotic cells at 1 uM after 48 hrs by AnnexinV-FITC/PI staining-based flow cytometric analysis (reference value: 0.9%); type: functional
[3] = Intrinsic clearance in Beagle dog liver microsomes at 2 uM in presence of NADPH measured up to 1 hr by HPLC analysis; type: ADME, Canis lupus familiaris, Microsome
[4] = target: Activin receptor type-1 (Homo sapiens) (UniProt Q04771); experiment: Inhibition of recombinant human ALK2 (147 to end residues) at 1 uM using casein as substrate measured after 40 mins in presence of [gamma33P]ATP by scintillation counting method relative to control
Method in brief: (§2)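 Single-point inhibition at 1 µM was measured in the Eurofins KinaseProfiler panel. Values are the mean of two independent experiments.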

[5] = target: Serine/threonine-protein kinase B-raf (Homo sapiens) (UniProt P15056); experiment: Inhibition of recombinant human BRAF (416 to end residues) at 1 uM using myelin basic protein as substrate measured after 40 mins in presence of [gamma33P]ATP by scintillation counting method relative to control
[6] = target: MAP/microtubule affinity-regulating kinase 4 (Homo sapiens) (UniProt Q96L34); experiment: Inhibition of full-length recombinant human MARK4 at 1 uM using KKKVSRSGLYRSPSMPENLNRPR as substrate measured after 40 mins in presence of [gamma33P]ATP by scintillation counting method relative to control; method in brief: as §1
[7] = target: Hepatocyte growth factor receptor (Homo sapiens) (UniProt P08581); experiment: Inhibition of recombinant human MET A1209G/V1290L mutant (974 to end residues) at 1 uM using KKKGQEEEYVFIE as substrate measured after 40 mins in presence of [gamma33P]ATP by scintillation counting method relative to control
[8] = test system: Calcium/calmodulin-dependent protein kinase kinase 2 (Homo sapiens), Q96RR4 [T85S]; experiment: Inhibition of recombinant full-length human CaMKK2 T85S mutant at 1 uM using calmodulin as substrate measured after 40 mins in presence of [gamma33P]ATP by scintillation counting method relative to control
[9] = target: Dual specificity protein kinase CLK1 (Homo sapiens) (UniProt P49759); experiment: Inhibition of recombinant human CLK1 (130 to end residues) at 1 uM using ERMRPRKRQGSVRRRV as substrate measured after 40 mins in presence of [gamma33P]ATP by scintillation counting method relative to control
[10] = target: Dual specificity protein kinase CLK2 (Homo sapiens) (UniProt P49760); experiment: Inhibition of recombinant human CLK2 (138 to end residues) at 1 uM using YRRAAVPPSPSLSRHSSPHQS(p) EDEEE as substrate measured after 40 mins in presence of [gamma33P]ATP by scintillation counting method relative to control; method in brief: as §2
[11] = target: Serine/threonine-protein kinase Nek7 (Homo sapiens) (UniProt Q8TDX7); experiment: Inhibition of recombinant human NEK7 (2 to end residues) at 1 uM using FLAKSFGSPNRAY as substrate measured after 40 mins in presence of [gamma33P]ATP by scintillation counting method relative to control
[12] = target: Serine/threonine-protein kinase 17A (Homo sapiens) (UniProt Q9UEE5); experiment: Inhibition of recombinant full-length human DRAK1 at 1 uM using KKLNRTLSFAEPG as substrate measured after 40 mins in presence of [gamma33P]ATP by scintillation counting method relative to control
[13] = target: Fibroblast growth factor receptor 1 (Homo sapiens) (UniProt P11362); experiment: Inhibition of recombinant human FGFR1 (456 to 765 residues) at 1 uM using KKKSPGEYVNIEFG as substrate measured after 40 mins in presence of [gamma33P]ATP by scintillation counting method relative to control
[14] = target: Protein kinase C iota type (Homo sapiens) (UniProt P41743); experiment: Inhibition of recombinant full-length human PKCiota at 1 uM using ERMRPRKRQGSVRRRV as substrate measured after 40 mins in presence of [gamma33P]ATP by scintillation counting method relative to control
[15] = target: Interferon-induced, double-stranded RNA-activated protein kinase (Homo sapiens) (UniProt P19525); experiment: Inhibition of recombinant human PKR (252 to end residues) at 1 uM using RSRSRSRSRSRSRSR as substrate measured after 40 mins in presence of [gamma33P]ATP by scintillation counting method relative to control; method in brief: as §2
[16] = target: High affinity nerve growth factor receptor (Homo sapiens) (UniProt P04629); experiment: Inhibition of recombinant human TRKA (440 to end residues) at 1 uM using KKKSPGEYVNIEFG as substrate measured after 40 mins in presence of [gamma33P]ATP by scintillation counting method relative to control
Mus musculus = species on record: Mus musculus; experiment: Inhibition of recombinant full-length mouse LYN N425D mutant at 1 uM using poly(Glu, Tyr) 4:1 as substrate measured after 40 mins in presence of [gamma33P]ATP by scintillation counting method relative to control
Homo sapiens = species on record: Homo sapiens; experiment: Inhibition of recombinant full-length human ATRIP/ATR M211T mutant at 1 uM using GST-cMyc-p53 as substrate measured after 40 mins by fluorescence assay relative to control
[17] = target: CDK9/cyclin T1 (Homo sapiens) (UniProt O60563+P50750); conditions: 1 uM

Hepatocyte growth factor receptor (Homo sapiens), sequence (P08581 whole entry): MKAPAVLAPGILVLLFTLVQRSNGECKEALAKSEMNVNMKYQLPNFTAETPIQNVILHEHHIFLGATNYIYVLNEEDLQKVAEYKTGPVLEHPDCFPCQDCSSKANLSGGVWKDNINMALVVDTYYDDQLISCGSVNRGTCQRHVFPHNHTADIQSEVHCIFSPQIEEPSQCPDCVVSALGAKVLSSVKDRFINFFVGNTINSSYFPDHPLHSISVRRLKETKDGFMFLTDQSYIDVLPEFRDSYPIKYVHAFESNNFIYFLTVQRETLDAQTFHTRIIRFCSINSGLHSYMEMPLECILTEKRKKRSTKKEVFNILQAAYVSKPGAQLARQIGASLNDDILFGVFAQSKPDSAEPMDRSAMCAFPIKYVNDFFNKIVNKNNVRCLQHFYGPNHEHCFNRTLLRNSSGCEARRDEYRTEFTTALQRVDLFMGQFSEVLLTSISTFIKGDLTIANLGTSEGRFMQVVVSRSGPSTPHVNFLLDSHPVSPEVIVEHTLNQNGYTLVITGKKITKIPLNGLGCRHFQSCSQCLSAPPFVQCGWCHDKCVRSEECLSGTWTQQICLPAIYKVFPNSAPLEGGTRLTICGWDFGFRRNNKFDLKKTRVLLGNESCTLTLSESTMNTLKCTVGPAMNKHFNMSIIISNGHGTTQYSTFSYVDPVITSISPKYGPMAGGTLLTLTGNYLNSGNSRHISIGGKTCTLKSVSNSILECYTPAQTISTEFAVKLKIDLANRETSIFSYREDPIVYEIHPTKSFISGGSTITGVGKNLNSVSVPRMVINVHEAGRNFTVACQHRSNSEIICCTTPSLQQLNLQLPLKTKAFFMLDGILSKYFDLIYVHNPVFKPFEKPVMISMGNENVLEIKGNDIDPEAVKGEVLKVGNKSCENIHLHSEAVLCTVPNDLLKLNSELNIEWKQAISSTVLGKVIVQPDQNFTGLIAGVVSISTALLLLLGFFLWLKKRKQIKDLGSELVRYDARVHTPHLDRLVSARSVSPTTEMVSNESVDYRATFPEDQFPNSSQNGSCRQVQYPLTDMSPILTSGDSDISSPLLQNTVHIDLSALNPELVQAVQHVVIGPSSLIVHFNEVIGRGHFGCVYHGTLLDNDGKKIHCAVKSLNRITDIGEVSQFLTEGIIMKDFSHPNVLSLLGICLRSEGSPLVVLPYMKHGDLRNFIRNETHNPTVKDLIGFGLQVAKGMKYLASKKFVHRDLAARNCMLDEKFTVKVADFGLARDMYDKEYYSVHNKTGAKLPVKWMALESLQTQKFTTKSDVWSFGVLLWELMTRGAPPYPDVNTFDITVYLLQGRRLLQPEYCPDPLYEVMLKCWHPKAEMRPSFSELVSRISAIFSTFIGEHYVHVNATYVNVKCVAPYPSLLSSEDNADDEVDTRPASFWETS
MAP/microtubule affinity-regulating kinase 4 (Homo sapiens), sequence (Q96L34 whole entry): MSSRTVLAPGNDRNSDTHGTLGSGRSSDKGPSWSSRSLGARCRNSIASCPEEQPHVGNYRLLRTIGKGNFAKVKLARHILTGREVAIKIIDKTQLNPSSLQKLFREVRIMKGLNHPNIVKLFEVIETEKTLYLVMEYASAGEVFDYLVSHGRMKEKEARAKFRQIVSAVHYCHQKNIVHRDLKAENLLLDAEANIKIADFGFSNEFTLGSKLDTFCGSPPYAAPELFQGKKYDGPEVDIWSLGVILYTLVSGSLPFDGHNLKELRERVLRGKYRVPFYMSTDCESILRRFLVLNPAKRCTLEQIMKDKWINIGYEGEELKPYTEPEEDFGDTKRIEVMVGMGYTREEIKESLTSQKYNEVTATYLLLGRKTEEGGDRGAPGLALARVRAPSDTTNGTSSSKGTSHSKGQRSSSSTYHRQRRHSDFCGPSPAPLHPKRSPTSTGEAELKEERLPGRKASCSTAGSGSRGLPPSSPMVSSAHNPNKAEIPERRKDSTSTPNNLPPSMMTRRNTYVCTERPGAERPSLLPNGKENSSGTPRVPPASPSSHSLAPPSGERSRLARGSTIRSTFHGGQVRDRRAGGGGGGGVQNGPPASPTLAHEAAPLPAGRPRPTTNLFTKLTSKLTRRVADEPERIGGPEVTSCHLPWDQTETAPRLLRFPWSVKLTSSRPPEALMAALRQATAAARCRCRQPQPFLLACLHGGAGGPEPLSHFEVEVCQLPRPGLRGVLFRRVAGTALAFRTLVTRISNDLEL
Serine/threonine-protein kinase 17A (Homo sapiens), sequence (Q9UEE5 whole entry, the tested form may be a part): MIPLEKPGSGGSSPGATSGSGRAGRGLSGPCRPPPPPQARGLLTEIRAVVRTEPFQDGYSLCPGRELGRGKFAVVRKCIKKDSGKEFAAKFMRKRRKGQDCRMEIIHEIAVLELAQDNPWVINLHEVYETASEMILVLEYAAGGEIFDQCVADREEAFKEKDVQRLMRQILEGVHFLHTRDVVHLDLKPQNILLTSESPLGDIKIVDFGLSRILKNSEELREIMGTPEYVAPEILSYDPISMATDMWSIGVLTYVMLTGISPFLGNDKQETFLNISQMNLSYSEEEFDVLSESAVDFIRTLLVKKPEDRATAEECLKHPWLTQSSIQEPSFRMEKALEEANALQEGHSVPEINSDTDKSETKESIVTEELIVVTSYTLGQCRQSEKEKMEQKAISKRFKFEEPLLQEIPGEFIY
High affinity nerve growth factor receptor (Homo sapiens), sequence (P04629 33-796 limits assumed): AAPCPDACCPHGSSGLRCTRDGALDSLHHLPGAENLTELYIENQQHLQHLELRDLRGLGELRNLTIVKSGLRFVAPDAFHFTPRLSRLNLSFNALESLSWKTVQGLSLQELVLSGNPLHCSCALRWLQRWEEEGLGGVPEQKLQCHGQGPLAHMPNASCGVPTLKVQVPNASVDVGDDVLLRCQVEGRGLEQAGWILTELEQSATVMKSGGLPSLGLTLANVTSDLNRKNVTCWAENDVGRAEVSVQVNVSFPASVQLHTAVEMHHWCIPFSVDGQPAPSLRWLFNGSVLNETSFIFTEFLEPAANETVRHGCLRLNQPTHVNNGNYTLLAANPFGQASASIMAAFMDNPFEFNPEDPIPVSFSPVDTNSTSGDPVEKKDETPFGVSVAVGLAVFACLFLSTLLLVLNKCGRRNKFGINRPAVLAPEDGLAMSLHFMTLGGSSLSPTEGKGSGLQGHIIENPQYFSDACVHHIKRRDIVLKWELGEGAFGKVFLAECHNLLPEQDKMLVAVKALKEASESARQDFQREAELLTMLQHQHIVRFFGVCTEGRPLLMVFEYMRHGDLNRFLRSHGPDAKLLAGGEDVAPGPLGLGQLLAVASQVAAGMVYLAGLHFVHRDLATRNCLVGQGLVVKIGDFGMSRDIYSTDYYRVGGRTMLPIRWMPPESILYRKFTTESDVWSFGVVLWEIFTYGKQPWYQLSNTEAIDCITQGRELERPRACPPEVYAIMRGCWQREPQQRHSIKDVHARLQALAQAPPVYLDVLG
Interferon-induced, double-stranded RNA-activated protein kinase (Homo sapiens), sequence (P19525 whole entry): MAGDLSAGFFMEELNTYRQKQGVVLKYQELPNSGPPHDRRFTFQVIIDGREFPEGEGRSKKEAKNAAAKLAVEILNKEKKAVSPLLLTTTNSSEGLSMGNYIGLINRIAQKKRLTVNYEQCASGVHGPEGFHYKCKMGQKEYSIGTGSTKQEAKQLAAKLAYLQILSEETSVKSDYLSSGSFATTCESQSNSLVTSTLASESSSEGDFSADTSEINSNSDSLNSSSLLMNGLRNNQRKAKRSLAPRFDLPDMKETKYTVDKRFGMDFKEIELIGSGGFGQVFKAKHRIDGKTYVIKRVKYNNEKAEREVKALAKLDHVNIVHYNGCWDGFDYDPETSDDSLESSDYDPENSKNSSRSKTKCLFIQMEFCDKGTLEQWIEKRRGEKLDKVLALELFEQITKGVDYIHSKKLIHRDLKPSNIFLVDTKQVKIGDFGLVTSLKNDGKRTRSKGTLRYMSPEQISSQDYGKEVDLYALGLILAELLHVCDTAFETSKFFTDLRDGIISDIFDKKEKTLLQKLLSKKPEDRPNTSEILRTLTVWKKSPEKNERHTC
Serine/threonine-protein kinase B-raf (Homo sapiens), sequence (P15056 whole entry): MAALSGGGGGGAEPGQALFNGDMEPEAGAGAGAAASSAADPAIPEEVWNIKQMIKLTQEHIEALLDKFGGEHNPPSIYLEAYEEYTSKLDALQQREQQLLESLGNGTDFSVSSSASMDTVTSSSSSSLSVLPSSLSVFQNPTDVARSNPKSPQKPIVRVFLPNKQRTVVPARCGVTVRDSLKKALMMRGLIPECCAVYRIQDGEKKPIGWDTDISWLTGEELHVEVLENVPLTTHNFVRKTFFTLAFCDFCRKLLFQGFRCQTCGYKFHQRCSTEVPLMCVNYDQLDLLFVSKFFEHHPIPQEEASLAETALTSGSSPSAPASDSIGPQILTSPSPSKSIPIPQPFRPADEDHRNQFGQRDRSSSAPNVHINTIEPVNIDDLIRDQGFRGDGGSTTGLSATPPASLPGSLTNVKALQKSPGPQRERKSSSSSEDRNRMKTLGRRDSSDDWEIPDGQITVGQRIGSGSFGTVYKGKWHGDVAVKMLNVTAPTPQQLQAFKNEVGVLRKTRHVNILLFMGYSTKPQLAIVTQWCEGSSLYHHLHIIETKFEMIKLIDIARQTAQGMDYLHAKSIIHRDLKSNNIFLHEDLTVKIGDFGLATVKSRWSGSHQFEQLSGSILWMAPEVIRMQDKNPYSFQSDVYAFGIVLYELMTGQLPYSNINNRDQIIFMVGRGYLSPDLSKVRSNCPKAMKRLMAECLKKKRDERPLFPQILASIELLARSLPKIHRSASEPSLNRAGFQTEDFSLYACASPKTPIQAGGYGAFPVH
Serine/threonine-protein kinase Nek7 (Homo sapiens), sequence (Q8TDX7 whole entry, looked up): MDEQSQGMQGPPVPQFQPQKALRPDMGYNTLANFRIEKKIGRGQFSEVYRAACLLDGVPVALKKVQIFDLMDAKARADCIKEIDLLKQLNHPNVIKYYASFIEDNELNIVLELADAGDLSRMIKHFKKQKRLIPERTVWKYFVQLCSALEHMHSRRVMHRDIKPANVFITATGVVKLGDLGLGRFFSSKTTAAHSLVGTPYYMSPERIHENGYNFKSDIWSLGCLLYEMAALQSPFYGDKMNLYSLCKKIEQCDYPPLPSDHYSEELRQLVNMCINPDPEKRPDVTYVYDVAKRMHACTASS

Question: Which results are given for `CN(C)C(=O)c1cc2cnc(Nc3ccc(NC(=O)CCCCCCCN=C=S)cc3)nc2n1C1CCCC1`?
Answer: inhibition [1]: 87%; inhibition [2]: 79%; inhibition at 10 µM (HepG2): 76%; Activity (A549): Dose-dependent effect; Activity (NCI-H1299): 3.64%; CLH [3]: 87 µL/min/mg; inhibition [4]: 11%; inhibition [5]: 34%; inhibition [6]: 77%; inhibition [7]: 84%; inhibition [8]: 88%; inhibition [9]: 14%; inhibition [10]: 12%; inhibition [11]: -6%; inhibition [12]: 22%; inhibition [13]: 72%; inhibition [14]: -4%; inhibition [15]: 11%; inhibition [16]: 77%; inhibition (Mus musculus): 36%; inhibition (Homo sapiens): -4%; inhibition [17]: 98%
